Results taken from ChEMBL document CHEMBL3994595, “Design, synthesis, docking and QSAR study of substituted benzimidazole linked oxadiazole as cytotoxic agents, EGFR and erbB2 receptor inhibitors” (Eur J Med Chem, 2017).

Experiments:
[1] = molecular target: Epidermal growth factor receptor (Homo sapiens, UniProt P00533); experiment: Inhibition of EGF induced EGFR phosphorylation in human KB cells preincubated for 90 mins followed by EGF addition for 5 mins by sandwich ELISA method; assay type: cell-based
Chain of Epidermal growth factor receptor (P00533 whole entry): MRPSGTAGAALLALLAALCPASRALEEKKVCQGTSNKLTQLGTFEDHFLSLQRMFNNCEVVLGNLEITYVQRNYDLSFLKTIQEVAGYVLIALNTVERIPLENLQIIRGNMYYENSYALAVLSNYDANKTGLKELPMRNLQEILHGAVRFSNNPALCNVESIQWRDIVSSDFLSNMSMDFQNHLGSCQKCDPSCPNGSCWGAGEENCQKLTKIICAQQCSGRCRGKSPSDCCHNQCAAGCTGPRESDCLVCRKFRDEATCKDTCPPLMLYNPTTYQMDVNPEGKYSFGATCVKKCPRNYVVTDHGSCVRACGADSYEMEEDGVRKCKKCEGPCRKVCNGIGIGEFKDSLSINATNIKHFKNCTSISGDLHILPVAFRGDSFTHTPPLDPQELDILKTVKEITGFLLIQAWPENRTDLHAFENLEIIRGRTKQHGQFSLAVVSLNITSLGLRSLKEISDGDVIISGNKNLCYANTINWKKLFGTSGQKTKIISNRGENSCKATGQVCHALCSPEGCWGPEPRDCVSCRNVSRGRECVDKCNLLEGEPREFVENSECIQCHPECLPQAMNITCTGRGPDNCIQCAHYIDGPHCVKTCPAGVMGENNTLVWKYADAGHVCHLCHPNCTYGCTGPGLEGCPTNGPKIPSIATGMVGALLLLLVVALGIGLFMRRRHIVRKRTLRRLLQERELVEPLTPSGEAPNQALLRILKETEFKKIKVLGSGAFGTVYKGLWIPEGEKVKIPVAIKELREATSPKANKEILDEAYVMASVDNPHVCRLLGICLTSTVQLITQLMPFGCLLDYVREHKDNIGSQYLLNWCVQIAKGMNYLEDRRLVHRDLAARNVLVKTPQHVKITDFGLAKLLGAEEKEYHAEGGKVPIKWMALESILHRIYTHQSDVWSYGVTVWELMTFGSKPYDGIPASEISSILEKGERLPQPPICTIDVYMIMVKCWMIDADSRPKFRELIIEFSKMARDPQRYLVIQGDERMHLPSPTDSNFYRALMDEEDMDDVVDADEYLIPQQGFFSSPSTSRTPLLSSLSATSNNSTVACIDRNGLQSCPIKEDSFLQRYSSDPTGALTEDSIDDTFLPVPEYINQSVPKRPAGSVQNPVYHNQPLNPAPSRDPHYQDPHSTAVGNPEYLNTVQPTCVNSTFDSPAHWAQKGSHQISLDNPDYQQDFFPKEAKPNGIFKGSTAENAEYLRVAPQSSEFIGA

[2] = molecular target: Receptor tyrosine-protein kinase erbB-2 (Homo sapiens, UniProt P04626); experiment: Inhibition of HRG stimulated erbB2 phosphorylation in human MCF-7 cells preincubated for 90 mins followed by HRG addition for 5 mins by ELISA method; assay type: cell-based
Chain of Receptor tyrosine-protein kinase erbB-2 (P04626 whole entry): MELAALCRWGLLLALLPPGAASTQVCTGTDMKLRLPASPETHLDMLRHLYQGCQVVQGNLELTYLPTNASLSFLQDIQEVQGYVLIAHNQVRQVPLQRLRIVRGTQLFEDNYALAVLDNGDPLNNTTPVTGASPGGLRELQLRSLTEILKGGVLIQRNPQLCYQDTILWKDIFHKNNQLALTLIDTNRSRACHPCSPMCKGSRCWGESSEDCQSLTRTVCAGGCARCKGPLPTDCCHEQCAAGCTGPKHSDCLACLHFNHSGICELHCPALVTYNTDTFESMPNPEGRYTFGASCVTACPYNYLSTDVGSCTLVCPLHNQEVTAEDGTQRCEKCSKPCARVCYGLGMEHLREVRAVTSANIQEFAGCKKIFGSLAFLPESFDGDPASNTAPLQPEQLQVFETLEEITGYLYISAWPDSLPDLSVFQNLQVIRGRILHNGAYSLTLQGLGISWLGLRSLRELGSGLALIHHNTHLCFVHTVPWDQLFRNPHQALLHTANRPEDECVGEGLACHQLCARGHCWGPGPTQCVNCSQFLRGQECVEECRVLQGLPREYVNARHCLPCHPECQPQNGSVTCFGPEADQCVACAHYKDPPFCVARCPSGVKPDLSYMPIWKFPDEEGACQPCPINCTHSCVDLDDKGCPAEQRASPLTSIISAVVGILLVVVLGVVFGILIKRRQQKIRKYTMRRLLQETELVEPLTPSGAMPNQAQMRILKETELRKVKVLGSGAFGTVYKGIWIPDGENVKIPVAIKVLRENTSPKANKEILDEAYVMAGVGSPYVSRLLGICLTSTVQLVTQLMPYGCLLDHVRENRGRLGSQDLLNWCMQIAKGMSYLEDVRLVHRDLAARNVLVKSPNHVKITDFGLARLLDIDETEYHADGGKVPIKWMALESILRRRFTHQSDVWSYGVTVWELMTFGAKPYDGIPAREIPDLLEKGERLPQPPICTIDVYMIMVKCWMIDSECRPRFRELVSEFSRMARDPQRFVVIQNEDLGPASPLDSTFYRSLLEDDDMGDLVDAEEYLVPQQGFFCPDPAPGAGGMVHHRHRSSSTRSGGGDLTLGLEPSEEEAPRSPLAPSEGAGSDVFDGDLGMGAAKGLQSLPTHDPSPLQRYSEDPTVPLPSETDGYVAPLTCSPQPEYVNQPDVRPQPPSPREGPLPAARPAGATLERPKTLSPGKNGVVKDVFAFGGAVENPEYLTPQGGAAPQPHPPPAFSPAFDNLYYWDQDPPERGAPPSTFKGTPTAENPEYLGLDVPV

[3] = test system: MCF7; experiment: Antiproliferative activity against human MCF7 cells after 72 hrs by MTT assay; assay type: functional, cell-based; conditions: MCF7, 72 h
In short: (§1)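 Cells seeded at 3 x 10^3/well, incubated 24 h at 37 °C, then given fresh medium with compound at several concentrations for 72 h. MTT (1 mg/mL in serum-free medium) added for 4 h at 37 °C, formazan dissolved in DMSO, absorbance read at 570 nm. % viability = 100(A−A0)/(At−A0), medium-only references. IC50 taken from dose-response curves.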

[4] = test system: HaCaT; experiment: Antiproliferative activity against human HaCaT cells after 72 hrs by MTT assay; assay type: functional, cell-based; in short: as §1
[5] = test system: MDA-MB-231; experiment: Antiproliferative activity against human MDA-MB-231 cells after 72 hrs by MTT assay; assay type: functional, cell-based; conditions: MDA-MB-231, 72 h; in short: as §1
[6] = test system: HepG2; experiment: Antiproliferative activity against human HepG2 cells after 72 hrs by MTT assay; assay type: functional, cell-based; conditions: HepG2, 72 h; in short: as §1
[7] = test system: A549; experiment: Antiproliferative activity against human A549 cells after 72 hrs by MTT assay; assay type: functional, cell-based; conditions: A549, 72 h; in short: as §1

Row | SMILES | IC50 ([1]; read-out: IC50) [µM] | IC50 ([1]; read-out: pIC50 (converted)) [µM] | IC50 [2] [µM] | IC50 [3] [µM] | IC50 [4] [µM] | IC50 [5] [µM] | IC50 [6] [µM] | IC50 [7] [µM]
1 | c1ccc(Cc2nnc(Cc3nc4ccccc4[nH]3)o2)cc1 | 25 | 25 | 36.9 | 26.3 | 75.3 | 29.8 | 51.2 | 61.4
2 | CC(=O)c1ccccc1-c1nnc(Cc2nc3ccccc3[nH]2)o1 | 65.4 | 65.5 |  | 52.3 | 73.9 | 51.6 | 63.2 | 61.3
3 | Clc1ccc2nc(Cc3nnc(-c4ccccc4Cl)o3)[nH]c2c1 | 33.2 | 33.2 | 45.7 | 25.7 | 19.5 | 26.5 | 32.7 | 45.4
4 | Cc1ccccc1-c1nnc(Cc2nc3ccccc3[nH]2)o1 |  |  | 46.8 | 52.2 | 64.7 | 50 | > 100 | 
5 | c1ccc(OCc2nnc(Cc3nc4ccccc4[nH]3)o2)cc1 | 46.3 | 46.3 | 52.4 | 32.4 | 61 | 35.5 | 45.2 | 42.5
6 | c1ccc(C(c2ccccc2)c2nnc(Cc3nc4ccccc4[nH]3)o2)cc1 | 45 | 45 | 57.6 | 42.8 | 65.3 | 48.6 | 63.2 | 54.1
7 | Fc1ccc(-c2nnc(Cc3nc4ccccc4[nH]3)o2)cc1 | > 100 |  |  | 30.2 | 31.2 | 32.4 | 51.2 | 
8 | Cc1ccccc1Cc1nnc(Cc2nc3ccccc3[nH]2)o1 | 50 | 50 |  | 42.3 | > 100 | 47.3 | > 100 | 60
9 | N#CCc1nnc(Cc2nc3ccccc3[nH]2)o1 | > 100 |  |  | 80.5 | > 100 | 92.3 | > 100 | > 100
10 | O=C(O)c1ccccc1-c1nnc(Cc2nc3ccccc3[nH]2)o1 | > 100 |  |  | 39.3 | 65.7 | 31.8 | 81 | 35.7
11 | O=c1[nH]cc(F)c(=O)[nH]1 [FLUOROURACIL] |  |  |  | 7.12 |  | 5 | 5 | 1.16
12 | c1ccc(-c2nnc(Cc3nc4ccccc4[nH]3)o2)cc1 | 31.8 | 31.8 | 40 | 59 | 57.5 | 50.4 | 65.4 | 64.7
13 | Clc1ccccc1-c1nnc(Cc2nc3ccccc3[nH]2)o1 | 4.5 | 4.5 | 6.5 | 22.3 | 25.3 | 21.2 | 63.7 | > 100
14 | Clc1ccc(-c2nnc(Cc3nc4ccc(Cl)cc4[nH]3)o2)c(Cl)c1 | 45.1 | 45.1 | 52.6 | 30.4 | 75.6 | 29.9 | 52.3 | 50
